The source made the active and inactive calls. The rule behind the calls is not given here. Where a SMILES comes first, the peptide text is derived from it. Bridges are numbered along the chain shown (N, C = ends). [ ]: non-standard residue; d: D form. S5 = C=CCCC[C@](C)(N)C(=O)O
Assays:
[1] = biological target: T1, Relaxin receptor 1 (Homo sapiens) (UniProt Q9HBX9); experiment: Agonist activity at RXFP1 receptor (unknown origin) expressed in HEK-293T cells cotransfected with beta-galactosidase assessed as cAMP activation at 10 uM by beta-galactosidase reporter gene assay; format: functional, cell-based
T1 sequence (whole entry): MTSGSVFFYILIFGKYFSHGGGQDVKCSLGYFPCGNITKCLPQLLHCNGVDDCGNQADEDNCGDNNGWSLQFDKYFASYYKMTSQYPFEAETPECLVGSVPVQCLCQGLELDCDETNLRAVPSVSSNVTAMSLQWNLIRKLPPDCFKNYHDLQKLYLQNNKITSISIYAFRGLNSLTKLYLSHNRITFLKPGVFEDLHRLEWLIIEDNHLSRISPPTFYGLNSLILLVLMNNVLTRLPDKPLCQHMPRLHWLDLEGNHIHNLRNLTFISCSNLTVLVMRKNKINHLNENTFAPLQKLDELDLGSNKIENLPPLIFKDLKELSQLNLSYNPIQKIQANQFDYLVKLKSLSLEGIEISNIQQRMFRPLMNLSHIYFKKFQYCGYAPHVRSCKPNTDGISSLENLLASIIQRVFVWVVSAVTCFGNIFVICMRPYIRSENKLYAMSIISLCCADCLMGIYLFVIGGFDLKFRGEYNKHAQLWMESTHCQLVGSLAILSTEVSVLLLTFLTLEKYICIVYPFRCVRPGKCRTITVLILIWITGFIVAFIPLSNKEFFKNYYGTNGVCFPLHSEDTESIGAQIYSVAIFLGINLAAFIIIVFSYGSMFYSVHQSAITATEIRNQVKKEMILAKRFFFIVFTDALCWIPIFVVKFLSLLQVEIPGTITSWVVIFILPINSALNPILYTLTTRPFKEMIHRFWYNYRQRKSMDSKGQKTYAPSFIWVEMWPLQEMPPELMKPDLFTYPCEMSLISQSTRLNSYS
In short: (§1)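 Tested for RXFP1 activation at concentrations up to 10 µM, alongside the […] as a reference.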

Relaxin receptor 1 = biological target: T2, Relaxin receptor 1 (Homo sapiens, UniProt Q9HBX9); experiment: (§2) Agonist activity at RXFP1 receptor (unknown origin) expressed in HEK-293T cells cotransfected with beta-galactosidase assessed as cAMP activation by beta-galactosidase reporter gene assay; format: functional, cell-based; in short: as §1
T2 sequence (Q9HBX9 whole entry): T1 sequence (whole entry)

Relaxin-3 receptor 1 [2] = biological target: T3, Relaxin-3 receptor 1 (Homo sapiens, UniProt Q9NSD7); experiment: Agonist activity at human RXFP3 receptor expressed in CHOK1 cells cotransfected with beta-galactosidase assessed as inhibition of forskolin-stimulated cAMP by beta-galactosidase reporter gene assay; format: functional, cell-based
T3 sequence (Q9NSD7 whole entry): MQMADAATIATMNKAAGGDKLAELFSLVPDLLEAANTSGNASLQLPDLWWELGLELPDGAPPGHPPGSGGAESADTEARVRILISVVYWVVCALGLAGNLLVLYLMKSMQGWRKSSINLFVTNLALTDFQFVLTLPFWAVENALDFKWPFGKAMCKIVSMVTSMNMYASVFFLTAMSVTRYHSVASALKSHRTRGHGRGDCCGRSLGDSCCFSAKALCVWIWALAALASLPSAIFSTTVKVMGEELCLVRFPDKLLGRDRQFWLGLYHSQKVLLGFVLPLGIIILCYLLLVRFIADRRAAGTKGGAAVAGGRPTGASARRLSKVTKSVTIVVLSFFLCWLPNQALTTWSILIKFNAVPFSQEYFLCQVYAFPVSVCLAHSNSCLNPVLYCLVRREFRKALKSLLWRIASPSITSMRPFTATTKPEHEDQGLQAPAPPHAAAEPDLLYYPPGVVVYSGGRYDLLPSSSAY

Relaxin-3 receptor 2 [3] = biological target: T4, Relaxin-3 receptor 2 (Homo sapiens, UniProt Q8TDU9); experiment: Displacement of Eu-INSL5 from human RXFP4 receptor expressed in CHOK1 cells by time-resolved fluorescent whole cell binding assay; format: cell-based
Relaxin-3 receptor 2 [4] = biological target: T4, Relaxin-3 receptor 2; experiment: Agonist activity at human RXFP4 receptor expressed in CHOK1 cells cotransfected with beta-galactosidase assessed as inhibition of forskolin-stimulated cAMP by beta-galactosidase reporter gene assay; format: functional, cell-based
Relaxin-3 receptor 1 [5] = biological target: T3, Relaxin-3 receptor 1; experiment: Displacement of Eu-H3/15 from human RXFP3 receptor expressed in CHOK1 cells by time-resolved fluorescent whole cell binding assay; format: cell-based
[6] = Toxicity in satiated Sprague-Dawley rat assessed as behavioral changes at 1 nmol, icv during early light phase measured after 1 hr post dose under home cage condition; settings: in vivo, icv_or_intrathecal
Rattus norvegicus [7] = experiment: Induction of food intake in satiated Sprague-Dawley rat at 1 nmol, icv during early light phase measured after 1 hr post dose; format: functional, organism-based
[8] = biological target: T1, Relaxin receptor 1 (Homo sapiens); experiment: as §2; format: functional, cell-based; in short: as §1
Relaxin-3 receptor 1 [9] = biological target: T3, Relaxin-3 receptor 1; experiment: Agonist activity at human RXFP3 receptor expressed in CHOK1 cells assessed as ERK1/2 phosphorylation incubated for 5 mins by alphascreen surefire assay; format: cell-based
Rattus norvegicus [10] = experiment: Induction of water intake in satiated Sprague-Dawley rat at 1 nmol, icv during early light phase measured after 1 hr post dose; format: functional, organism-based

T4 sequence (Q8TDU9 whole entry): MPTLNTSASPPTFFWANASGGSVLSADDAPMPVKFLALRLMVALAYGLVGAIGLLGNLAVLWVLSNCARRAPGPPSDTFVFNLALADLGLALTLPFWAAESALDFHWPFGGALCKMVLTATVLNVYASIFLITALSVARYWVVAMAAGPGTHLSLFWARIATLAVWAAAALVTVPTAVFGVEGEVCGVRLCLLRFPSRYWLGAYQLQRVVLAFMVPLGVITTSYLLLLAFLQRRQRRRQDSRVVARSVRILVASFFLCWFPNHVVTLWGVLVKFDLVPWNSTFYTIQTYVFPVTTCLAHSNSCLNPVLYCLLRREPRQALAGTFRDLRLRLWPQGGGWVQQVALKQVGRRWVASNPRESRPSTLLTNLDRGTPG

| Compound | Activity [1] | EC50 (Relaxin receptor 1) | EC50 (Relaxin-3 receptor 1 [2]) | Ki (Relaxin-3 receptor 2 [3]) | EC50 (Relaxin-3 receptor 2 [4]) | Ki (Relaxin-3 receptor 1 [5]) | pEC50 [8] | EC50 (Relaxin-3 receptor 1 [9]) | Activity [6] | Activity (Rattus norvegicus [7]) | Activity (Rattus norvegicus [10]) |
| --- | --- | --- | --- | --- | --- | --- | --- | --- | --- | --- | --- |
| CC[C@H](C)[C@H](NC(=O)[C@H](Cc1ccccc1)NC(=O)[C@H](CCC(=O)O)NC(=O)[C@H](CCCNC(=N)N)NC(=O)CNC(=O)[C@H](CO)NC(C)=O)C(=O)N[C@@H](CCCNC(=N)N)C(=O)N[C@@H](C)C(=O)N[C@H](C(=O)N[C@H](C(=O)N[C@@H](Cc1ccccc1)C(=O)N[C@H](C(=O)N[C@@H](CO)C(=O)NCC(=O)NCC(=O)N[C@@H](CO)C(=O)N[C@@H](CCCNC(=N)N)C(=O)N[C@@H](Cc1c[nH]c2ccccc12)C(=O)O)[C@@H](C)O)[C@@H](C)CC)C(C)C (Ac-SGREFIRAVIFTSGGSRW-OH) | inactive | > 10 µM | 8.71 µM | > 10 µM | 2.69 µM | – | – | – | – | – | – |
| CC[C@H](C)[C@@H]1NC(=O)[C@H](Cc2ccccc2)NC(=O)[C@@](C)(NC(=O)[C@H](CCCNC(=N)N)NC(=O)CNC(=O)[C@H](CO)NC(C)=O)CCC/C=C/CCC[C@@](C)(C(=O)N[C@H](C(=O)N[C@H](C(=O)N[C@@H](Cc2ccccc2)C(=O)N[C@H](C(=O)N[C@@H](CO)C(=O)NCC(=O)NCC(=O)N[C@@H](CO)C(=O)N[C@@H](CCCNC(=N)N)C(=O)N[C@@H](Cc2c[nH]c3ccccc23)C(=O)O)[C@@H](C)O)[C@@H](C)CC)C(C)C)NC(=O)[C@H](CCCNC(=N)N)NC1=O (Ac-SGR[S5]FIR[S5]VIFTSGGSRW-OH; staple (E) 4-8) | inactive | – | 0.00331 µM | 0.316 µM | 0.112 µM | 0.275 µM | inactive | 0.00012 µM | Non-Toxic | Active | inactive |
| CC[C@H](C)[C@@H]1NC(=O)[C@H](Cc2ccccc2)NC(=O)[C@@](C)(NC(=O)[C@H](CCCNC(=N)N)NC(=O)CNC(=O)[C@H](CO)NC(=O)[C@H](CC(C)C)NC(=O)[C@H](CCCNC(=N)N)NC(=O)[C@@H](NC(=O)CN)C(C)C)CCC/C=C/CCC[C@@](C)(C(=O)N[C@H](C(=O)N[C@H](C(=O)N[C@@H](Cc2ccccc2)C(=O)N[C@H](C(=O)N[C@@H](CO)C(=O)NCC(=O)NCC(=O)N[C@@H](CO)C(=O)N[C@@H](CCCNC(=N)N)C(=O)N[C@@H](Cc2c[nH]c3ccccc23)C(=O)O)[C@@H](C)O)[C@@H](C)CC)C(C)C)NC(=O)[C@H](CCCNC(=N)N)NC1=O (H-GVRLSGR[S5]FIR[S5]VIFTSGGSRW-OH; staple (E) 8-12) | inactive | – | 0.00447 µM | 0.275 µM | 0.316 µM | 0.0933 µM | inactive | – | – | – | – |
| CC[C@H](C)[C@@H]1NC(=O)[C@H](Cc2ccccc2)NC(=O)[C@@](C)(NC(=O)[C@H](CCCNC(=N)N)NC(=O)CNC(=O)[C@@H](N)CO)CCC/C=C/CCC[C@@](C)(C(=O)N[C@H](C(=O)N[C@H](C(=O)N[C@@H](Cc2ccccc2)C(=O)N[C@H](C(=O)N[C@@H](CO)C(=O)NCC(=O)NCC(=O)N[C@@H](CO)C(=O)N[C@@H](CCCNC(=N)N)C(=O)N[C@@H](Cc2c[nH]c3ccccc23)C(=O)O)[C@@H](C)O)[C@@H](C)CC)C(C)C)NC(=O)[C@H](CCCNC(=N)N)NC1=O (H-SGR[S5]FIR[S5]VIFTSGGSRW-OH; staple (E) 4-8) | inactive | – | 0.00447 µM | 0.407 µM | 0.191 µM | 0.151 µM | inactive | – | – | – | – |

Now from value to compound, other results behind:

| Activity [1] | EC50 (Relaxin receptor 1) | EC50 (Relaxin-3 receptor 1 [2]) | Ki (Relaxin-3 receptor 2 [3]) | EC50 (Relaxin-3 receptor 2 [4]) | Ki (Relaxin-3 receptor 1 [5]) | pEC50 [8] | EC50 (Relaxin-3 receptor 1 [9]) | Compound | Activity [6] | Activity (Rattus norvegicus [7]) | Activity (Rattus norvegicus [10]) |
| --- | --- | --- | --- | --- | --- | --- | --- | --- | --- | --- | --- |
| inactive | > 10 µM | – | – | – | – | – | – | CC[C@H](C)[C@H](NC(=O)[C@H](C)NC(=O)[C@@H](NC(=O)[C@H](CCC(N)=O)NC(=O)[C@H](C)NC(=O)[C@H](CCCNC(=N)N)NC(=O)[C@@H](NC(=O)[C@H](CC(C)C)NC(=O)[C@H](CCC(=O)O)NC(=O)[C@H](CCCNC(=N)N)NC(=O)CNC(=O)[C@H](CS)NC(=O)[C@H](CC(C)C)NC(=O)[C@H](CCCCN)NC(=O)[C@@H](NC(=O)[C@@H](NC(=O)[C@H](CCC(=O)O)NC(=O)[C@H](CCC(=O)O)NC(=O)[C@H](CCSC)NC(=O)[C@H](Cc1c[nH]c2ccccc12)NC(=O)[C@H](CO)NC(=O)[C@@H](N)CC(=O)O)C(C)C)[C@@H](C)CC)C(C)C)[C@@H](C)CC)C(=O)N[C@@H](CS)C(=O)NCC(=O)N[C@@H](CCSC)C(=O)N[C@@H](CO)C(=O)N[C@H](C(=O)N[C@@H](Cc1c[nH]c2ccccc12)C(=O)N[C@@H](CO)C(=O)O)[C@@H](C)O | – | – | – |
| inactive | > 10 µM | 0.00525 µM | 0.123 µM | 0.12 µM | 0.107 µM | – | – | CC[C@H](C)[C@@H]1NC(=O)[C@H](Cc2ccccc2)NC(=O)[C@@](C)(NC(=O)[C@H](CCCNC(=N)N)NC(=O)CNC(=O)[C@H](CO)NC(=O)[C@H](CC(C)C)NC(=O)[C@H](CCCNC(=N)N)NC(C)=O)CCC/C=C/CCC[C@@](C)(C(=O)N[C@H](C(=O)N[C@H](C(=O)N[C@@H](Cc2ccccc2)C(=O)N[C@H](C(=O)N[C@@H](CO)C(=O)NCC(=O)NCC(=O)N[C@@H](CO)C(=O)N[C@@H](CCCNC(=N)N)C(=O)N[C@@H](Cc2c[nH]c3ccccc23)C(=O)O)[C@@H](C)O)[C@@H](C)CC)C(C)C)NC(=O)[C@H](CCCNC(=N)N)NC1=O (Ac-RLSGR[S5]FIR[S5]VIFTSGGSRW-OH; staple (E) 6-10) | – | – | – |
| inactive | > 10 µM | 4.57 µM | > 10 µM | 5.89 µM | – | – | – | CC[C@H](C)[C@H](NC(=O)[C@H](Cc1ccccc1)NC(=O)[C@H](CCC(=O)O)NC(=O)[C@H](CCCNC(=N)N)NC(=O)CNC(=O)[C@H](CO)NC(C)=O)C(=O)N[C@@H](CCCNC(=N)N)C(=O)N[C@@H](CCCCN)C(=O)N[C@H](C(=O)N[C@H](C(=O)N[C@@H](Cc1ccccc1)C(=O)N[C@H](C(=O)N[C@@H](CO)C(=O)NCC(=O)NCC(=O)N[C@@H](CO)C(=O)N[C@@H](CCCNC(=N)N)C(=O)N[C@@H](Cc1c[nH]c2ccccc12)C(=O)O)[C@@H](C)O)[C@@H](C)CC)C(C)C (Ac-SGREFIRKVIFTSGGSRW-OH) | – | – | – |
| inactive | – | > 10 µM | > 10 µM | 2.75 µM | 0.575 µM | inactive | – | CC[C@H](C)[C@H](NC(=O)[C@H](Cc1ccccc1)NC(=O)[C@H](CCC(=O)O)NC(=O)[C@H](CCCNC(=N)N)NC(=O)CNC(=O)[C@H](CO)NC(=O)[C@H](CC(C)C)NC(=O)[C@@H](N)CCCNC(=N)N)C(=O)N[C@@H](CCCNC(=N)N)C(=O)N[C@@]1(C)CCC/C=C\CCC[C@@](C)(C(=O)N[C@@H](CO)C(=O)NCC(=O)NCC(=O)N[C@@H](CO)C(=O)N[C@@H](CCCNC(=N)N)C(=O)N[C@@H](Cc2c[nH]c3ccccc23)C(=O)O)NC(=O)[C@H](Cc2ccccc2)NC(=O)[C@H]([C@@H](C)CC)NC(=O)[C@H](C(C)C)NC1=O (H-RLSGREFIR[S5]VIF[S5]SGGSRW-OH; staple (Z) 10-14) | – | – | – |

— ChEMBL document CHEMBL4431328, “Development of a Single-Chain Peptide Agonist of the Relaxin-3 Receptor Using Hydrocarbon Stapling” (J Med Chem, 2016)
